Columns and labels:
[1] = target: T1, Short transient receptor potential channel 5 (Mus musculus) (UniProt Q9QX29); assay: Inhibition of mouse TRPC5 expressed in Flp-In-T-Rex-HEK293 cells assessed as reduction in […]-induced channel current at 3 uM by automated patch clamp method relative to control; type: cell-based
T1 sequence (whole entry): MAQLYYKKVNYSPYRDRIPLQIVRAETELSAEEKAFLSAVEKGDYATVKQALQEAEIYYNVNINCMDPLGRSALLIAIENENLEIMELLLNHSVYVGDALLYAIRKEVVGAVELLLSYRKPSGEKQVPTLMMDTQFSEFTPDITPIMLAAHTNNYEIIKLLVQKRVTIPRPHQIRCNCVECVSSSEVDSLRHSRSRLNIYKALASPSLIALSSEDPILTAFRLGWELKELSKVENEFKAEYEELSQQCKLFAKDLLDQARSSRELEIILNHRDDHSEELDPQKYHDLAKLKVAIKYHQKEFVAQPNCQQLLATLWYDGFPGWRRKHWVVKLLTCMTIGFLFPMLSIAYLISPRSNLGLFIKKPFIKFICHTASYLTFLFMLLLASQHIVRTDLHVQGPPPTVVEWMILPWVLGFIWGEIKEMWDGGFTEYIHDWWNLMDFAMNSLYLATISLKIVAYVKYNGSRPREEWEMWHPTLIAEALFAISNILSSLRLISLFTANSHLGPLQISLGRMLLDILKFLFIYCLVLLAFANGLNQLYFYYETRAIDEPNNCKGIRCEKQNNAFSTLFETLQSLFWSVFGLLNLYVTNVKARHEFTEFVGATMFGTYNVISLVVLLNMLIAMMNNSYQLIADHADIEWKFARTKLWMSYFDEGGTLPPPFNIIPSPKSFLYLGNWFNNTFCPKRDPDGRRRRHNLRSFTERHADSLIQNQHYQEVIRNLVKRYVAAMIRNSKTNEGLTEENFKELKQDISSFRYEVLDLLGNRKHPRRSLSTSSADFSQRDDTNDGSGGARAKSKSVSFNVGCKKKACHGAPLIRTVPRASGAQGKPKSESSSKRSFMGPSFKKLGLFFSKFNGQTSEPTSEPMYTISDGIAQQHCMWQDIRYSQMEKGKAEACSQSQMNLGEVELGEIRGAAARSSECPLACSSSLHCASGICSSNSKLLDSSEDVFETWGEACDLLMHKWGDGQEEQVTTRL
Summary of the method: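 Automated patch clamp (Syncropatch), one concentration in one well, >10 cells. At least one session across two assay plates. DMSO vehicle and a reference inhibitor run as controls on every plate. Result expressed as % inhibition.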

[2] = target: T2, Short transient receptor potential channel 5 (Mus musculus, UniProt Q9QX29); assay: Inhibition of mouse TRPC5 expressed in Flp-In-T-Rex-HEK293 cells assessed as reduction in […]-induced channel current by automated patch clamp method; type: cell-based
T2 sequence (Q9QX29 whole entry): T1 sequence (whole entry)
Summary of the method: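 Automated patch clamp (Syncropatch) with multiple concentrations in multiple wells. IC50 determined from these wells.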

[3] = AUC in rat at 25 mg/kg, ip; type: ADME, organism-based; settings: in vivo
Summary of the method: (§1)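 Single intraperitoneal dose of 25 mg/kg in 5% DMSO, 10% Tween80, 85% PBS.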

[4] = Tmax in rat at 25 mg/kg, ip; type: ADME, organism-based; settings: in vivo; summary of the method: as §1
[5] = Cmax in rat at 25 mg/kg, ip; type: ADME, organism-based; design: dose 25 mg/kg, route intraperitoneal; settings: in vivo; summary of the method: as §1

Structure (SMILES)	inhibition [1]	other results
CN(Cc1ccco1)c1nc2ccccc2n1Cc1ccccc1	41.7%	
Cc1ccoc1CNc1nc2ccccc2n1Cc1ccccc1	82.3%	IC50 [2]: 6.93 µM
COc1ccc(Cn2c(NCc3ccco3)nc3ccccc32)cc1F	88.4%	IC50 [2]: 11.6 µM
CCCn1c(NCc2ccco2)nc2ccccc21	81.2%	IC50 [2]: 15.5 µM
Brc1ccc(OCCn2c(NCc3ccco3)nc3ccccc32)cc1	91.1%	
c1ccc(Cn2c(NCc3cnco3)nc3ccccc32)cc1	33.3%	
c1ccc(Cn2c(NCc3cccnc3)nc3ccccc32)cc1	12%	
N#Cc1ccc(Cn2c(NCc3ccco3)nc3ccccc32)cc1	50.5%	
Clc1ccc(Cn2c(NCc3ccco3)nc3ccccc32)cc1	70.9%	
Cc1nnc(CNc2nc3ccccc3n2Cc2ccccc2)s1	30%	
CC(Nc1nc2ccccc2n1Cc1ccccc1)c1nccs1 (configuration not stated)	45%	
c1ccc(Cn2c(NCc3ncco3)nc3ccccc32)cc1	19.1%	
Fc1cc(Cl)ccc1Cn1c(NCc2ccco2)nc2ccccc21	128%	IC50 [2]: 18.1 µM
c1ccc(Cn2c(Nc3ccccc3)nc3ccccc32)cc1	18.9%	
c1coc(CNc2nc3ccccc3n2CC2CCCCC2)c1	61.6%	
CC(Nc1nc2ccccc2n1Cc1ccccc1)c1ccco1 (configuration not stated)	91.4%	IC50 [2]: 4.44 µM
Cc1cc2nc(NCc3ccco3)n(Cc3ccccc3)c2cc1C	123%	IC50 [2]: 12.3 µM
c1coc(CNc2nc3ccccc3n2CC2CCC2)c1	117%	
Fc1ccc(Cn2c(NCc3ccco3)nc3cccnc32)cc1	21.7%	
Clc1ccccc1Cn1c(NCc2ccco2)nc2ccccc21	2.6%	
c1ccc(Cn2c(NCc3cc4ccccc4o3)nc3ccccc32)cc1	18%	
c1coc(CNc2nc3ccccc3n2CCN2CCOCC2)c1	34.4%	

Structure (SMILES)	inhibition [1]	other results
c1ccc(Cn2c(NCc3cccs3)nc3ccccc32)cc1	150%	IC50 [2]: 6.26 µM
Cc1nc(CNc2nc3ccccc3n2Cc2ccccc2)no1	19.8%	
c1ccc(Cn2c(NCc3nccs3)nc3ccccc32)cc1	42.5%	
Cc1cccc(Cn2c(NCc3ccco3)nc3ccccc32)c1	94.6%	IC50 [2]: 4.8 µM
Clc1cc2nc(NCc3ccco3)n(Cc3ccccc3)c2cc1Cl	28.2%	
Cc1nc2ccccc2n1Cc1ccccc1	19%	
Fc1ccccc1Cn1c(NCc2ccco2)nc2ccccc21	54.4%	
Cc1ncc(CNc2nc3ccccc3n2Cc2ccccc2)s1	35.7%	
O=C(Nc1nc2ccccc2n1Cc1ccccc1)c1ccco1	38.5%	
c1ccc(Cn2c(NCc3ccncc3)nc3ccccc32)cc1	17.4%	
Fc1ccc(Cn2c(NCc3ccco3)nc3ccccc32)c(F)c1	87%	IC50 [2]: 8.42 µM
c1ccc(CNc2nc3ccccc3n2Cc2ccccc2)cc1	32.8%	
c1ccc(Cn2c(NCc3ccccn3)nc3ccccc32)cc1	-1.8%	
Fc1ccc(Cn2c(NCc3ccco3)nc3ccccc32)cc1		IC50 [2]: 1.82 µM
Fc1cccc(Cn2c(NCc3ccco3)nc3ccccc32)c1	61.9%	
Fc1ccc(Cn2c(NCc3ccco3)nc3ccccc32)c(Cl)c1	23.6%	
Clc1cccc(Cn2c(NCc3ccco3)nc3ccccc32)c1	70.2%	
c1ccc(Cn2c(Nc3cccnc3)nc3ccccc32)cc1	19.9%	
c1ccc(Cn2c(NCc3ccco3)nc3ccccc32)cc1	100%	IC50 [2]: 4.06 µM; AUC [3]: 1130 ng·h/mL; Tmax [4]: 6.6 min; Cmax [5]: 687 ng/mL
c1coc(CNc2nc3ccccc3n2CC2CCCO2)c1 (configuration not stated)	65.2%	
c1ccc(Cn2c(NCc3ccco3)nc3cccnc32)cc1	31.2%	
c1ccc(Cn2c(NCc3ccon3)nc3ccccc32)cc1	47%	

From ChEMBL document CHEMBL4371058, “Design, synthesis and characterization of novel N-heterocyclic-1-benzyl-1H-benzo[d]imidazole-2-amines as selective TRPC5 inhibitors leading to the identification of the selective compound, AC1903” (Bioorg Med Chem Lett, 2019)
